# Laboratory results: ChEMBL document CHEMBL4041464, “New potent biaryl sulfate-based hepatitis C virus inhibitors” (Eur J Med Chem, 2017)
# Assays:
# [1] = Inhibition of HCV genotype 1b NK5.1 NS5A in infected human Huh 7.5.1 cells assessed as reduction in viral RNA replication incubated for 3 days by luciferase reporter gene assay; parameters: species or system Hepatitis C virus subtype 1b; settings: Hepatitis C virus, NK5.1, Huh-7.5.1, 72 h
# Summary of the method: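 Genotype 1b replicon cells (Huh 7.5.1 carrying NK5.1-Gluc) were cultured 16 h, then given serially diluted compounds for 3 days. Culture media were collected and luciferase activity measured and normalised to mock-treated cells to derive EC50. Cells were maintained in DMEM with 10% heat-inactivated FBS and antibiotics at 37°C, 6.0% CO₂.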
# Huh7.5.1 = assay: Cytotoxicity against human Huh7.5.1 cells at 20 uM; type: cell-based
# Salmonella typhimurium [2] = assay: Mutagenicity in Salmonella typhimurium TA98 assessed as revertant colonies/plate in absence of liver S9 fraction at 1 ug/plate by Ames test (reference value: 21 +/- 1); type: toxicity; settings: salmonella enterica subsp. enterica serovar typhimurium
# [3] = Inhibition of HCV genotype 2a JFH5a replicon NS5A in infected human Huh 7.5.1 cells assessed as reduction in viral RNA replication incubated for 3 days by luciferase reporter gene assay; parameters: species or system Hepatitis C virus subtype 2a; settings: Hepatitis C virus, Huh-7.5.1, 72 h
# Summary of the method: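 Huh 7.5.1 cells were infected with JFH5a-Rluc-ad34 (a JFH1 genotype 2a derivative with adaptive E2/p7 mutations, Renilla luciferase reporter) cell-culture virus for 3 h. They were then cultured in serially diluted compounds for 3 days. Cells were harvested and Renilla luciferase activity measured, normalised to mock-treated cells, to give EC50.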
# Salmonella typhimurium [4] = assay: Mutagenicity in Salmonella typhimurium TA98 assessed as revertant colonies/plate in absence of liver S9 fraction at 5000 ug/plate by Ames test (reference value: 1); type: toxicity; settings: salmonella enterica subsp. enterica serovar typhimurium
# Salmonella typhimurium [5] = assay: Mutagenicity in Salmonella typhimurium TA100 assessed as revertant colonies/plate in presence of liver S9 fraction at 5000 ug/plate by Ames test (reference value: 5 +/- 2 ); type: toxicity; settings: salmonella enterica subsp. enterica serovar typhimurium
# Salmonella typhimurium [6] = assay: Mutagenicity in Salmonella typhimurium TA100 assessed as revertant colonies/plate in absence of liver S9 fraction at 5000 ug/plate by Ames test (reference value: 7 +/- 2 ); type: toxicity; settings: salmonella enterica subsp. enterica serovar typhimurium
# Salmonella typhimurium [7] = assay: Mutagenicity in Salmonella typhimurium TA98 assessed as revertant colonies/plate in presence of liver S9 fraction at 5000 ug/plate by Ames test (reference value: 1); type: toxicity; settings: salmonella enterica subsp. enterica serovar typhimurium
# [8] = Metabolic stability in human plasma assessed as compound remaining at 100 uM after 4 hrs incubation by LC-MS/MS analysis; type: ADME, cell-free; settings: read-out: Stability
# Summary of the method: (§1)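 Test compound (100 µM stock) was added to plasma pre-warmed 5 min at 37°C, mixed by vortex and incubated at 37°C. Samples were taken at 0, 15, 30, 60 and […] and quenched with 2 volumes acetonitrile. After centrifugation at 10,000 rpm for 10 min, the supernatant was analysed by LC-MS/MS. Results are given as % remaining after 4 h; mean ± SD. Enalapril and procaine served as controls.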
# [9] = Metabolic stability in rat plasma assessed as compound remaining at 100 uM after 4 hrs incubation by LC-MS/MS analysis; type: ADME, cell-free; settings: read-out: Stability; summary of the method: as §1
# Salmonella typhimurium [10] = assay: Mutagenicity in Salmonella typhimurium TA100 assessed as revertant colonies/plate in absence of liver S9 fraction at 1000 ug/plate by Ames test (reference value: 125 +/- 9); type: toxicity; settings: salmonella enterica subsp. enterica serovar typhimurium
# [11] = Half life in rat at 10 mg/kg, po; type: ADME, organism-based; settings: in vivo
# Rattus norvegicus = assay: Half life in rat at 1 mg/kg, iv; type: ADME, organism-based; settings: in vivo
# [12] = tested on: Hepatitis C virus subtype 1b; assay: Inhibition of HCV genotype 1b NK5.1 NS5A in infected human Huh 7.5.1 cells assessed as reduction in viral RNA replication by measuring combination index in presence of NS5B inhibitor sofosbuvir at ED90 incubated for 3 days by luciferase reporter gene assay
# Summary of the method: (§2)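 Huh 7.5.1 cells carrying the bicistronic genotype 1b replicon NK5.1-Gluc (secreted Gaussia luciferase) plated at 5 x 10⁴ cells/well. After 16 h they were exposed to inhibitor alone or mixed with sofosbuvir at a constant ratio, serially diluted, for 3 days. Luciferase was read and normalised to mock-treated cells. Combination index at ED50/75/90/95 was obtained by the Chou method.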
# [13] = tested on: Hepatitis C virus subtype 1b; assay: Inhibition of HCV genotype 1b NK5.1 NS5A in infected human Huh 7.5.1 cells assessed as reduction in viral RNA replication by measuring combination index in presence of NS5B inhibitor sofosbuvir at ED75 incubated for 3 days by luciferase reporter gene assay; summary of the method: as §2
# [14] = Cmax in rat at 1 mg/kg, iv; type: ADME, organism-based; parameters: dose 1 mg/kg, route intravenous; settings: in vivo
# [15] = tested on: Hepatitis C virus subtype 1b; assay: Inhibition of HCV genotype 1b NK5.1 NS5A in infected human Huh 7.5.1 cells assessed as reduction in viral RNA replication by measuring combination index in presence of NS5B inhibitor sofosbuvir at ED95 incubated for 3 days by luciferase reporter gene assay; summary of the method: as §2
# hERG (KCNH2) = hERG (KCNH2) (Homo sapiens, UniProt Q12809); assay: Inhibition of human ERG at 10 uM by fluorescence polarization assay
# [16] = Cmax in rat at 10 mg/kg, po; type: ADME, organism-based; parameters: dose 10 mg/kg, route oral; settings: in vivo
# [17] = Oral bioavailability in rat at 10 mg/kg; type: ADME, organism-based; settings: in vivo
# Salmonella typhimurium [18] = assay: Mutagenicity in Salmonella typhimurium TA98 assessed as revertant colonies/plate in absence of liver S9 fraction at 1000 ug/plate by Ames test (reference value: 21 +/- 1); type: toxicity; settings: salmonella enterica subsp. enterica serovar typhimurium
# [19] = tested on: Hepatitis C virus subtype 1b; assay: Inhibition of HCV genotype 1b NK5.1 NS5A in infected human Huh 7.5.1 cells assessed as reduction in viral RNA replication by measuring combination index in presence of NS5B inhibitor sofosbuvir at ED50 incubated for 3 days by luciferase reporter gene assay; summary of the method: as §2
# Salmonella typhimurium [20] = assay: Mutagenicity in Salmonella typhimurium TA100 assessed as revertant colonies/plate in presence of liver S9 fraction at 1000 ug/plate by Ames test (reference value: 129 +/- 3); type: toxicity; settings: salmonella enterica subsp. enterica serovar typhimurium
# Salmonella typhimurium [21] = assay: Mutagenicity in Salmonella typhimurium TA98 assessed as revertant colonies/plate in presence of liver S9 fraction at 1000 ug/plate by Ames test (reference value: 25 +/- 3); type: toxicity; settings: salmonella enterica subsp. enterica serovar typhimurium
# hERG (KCNH2), sequence (Q12809 whole entry): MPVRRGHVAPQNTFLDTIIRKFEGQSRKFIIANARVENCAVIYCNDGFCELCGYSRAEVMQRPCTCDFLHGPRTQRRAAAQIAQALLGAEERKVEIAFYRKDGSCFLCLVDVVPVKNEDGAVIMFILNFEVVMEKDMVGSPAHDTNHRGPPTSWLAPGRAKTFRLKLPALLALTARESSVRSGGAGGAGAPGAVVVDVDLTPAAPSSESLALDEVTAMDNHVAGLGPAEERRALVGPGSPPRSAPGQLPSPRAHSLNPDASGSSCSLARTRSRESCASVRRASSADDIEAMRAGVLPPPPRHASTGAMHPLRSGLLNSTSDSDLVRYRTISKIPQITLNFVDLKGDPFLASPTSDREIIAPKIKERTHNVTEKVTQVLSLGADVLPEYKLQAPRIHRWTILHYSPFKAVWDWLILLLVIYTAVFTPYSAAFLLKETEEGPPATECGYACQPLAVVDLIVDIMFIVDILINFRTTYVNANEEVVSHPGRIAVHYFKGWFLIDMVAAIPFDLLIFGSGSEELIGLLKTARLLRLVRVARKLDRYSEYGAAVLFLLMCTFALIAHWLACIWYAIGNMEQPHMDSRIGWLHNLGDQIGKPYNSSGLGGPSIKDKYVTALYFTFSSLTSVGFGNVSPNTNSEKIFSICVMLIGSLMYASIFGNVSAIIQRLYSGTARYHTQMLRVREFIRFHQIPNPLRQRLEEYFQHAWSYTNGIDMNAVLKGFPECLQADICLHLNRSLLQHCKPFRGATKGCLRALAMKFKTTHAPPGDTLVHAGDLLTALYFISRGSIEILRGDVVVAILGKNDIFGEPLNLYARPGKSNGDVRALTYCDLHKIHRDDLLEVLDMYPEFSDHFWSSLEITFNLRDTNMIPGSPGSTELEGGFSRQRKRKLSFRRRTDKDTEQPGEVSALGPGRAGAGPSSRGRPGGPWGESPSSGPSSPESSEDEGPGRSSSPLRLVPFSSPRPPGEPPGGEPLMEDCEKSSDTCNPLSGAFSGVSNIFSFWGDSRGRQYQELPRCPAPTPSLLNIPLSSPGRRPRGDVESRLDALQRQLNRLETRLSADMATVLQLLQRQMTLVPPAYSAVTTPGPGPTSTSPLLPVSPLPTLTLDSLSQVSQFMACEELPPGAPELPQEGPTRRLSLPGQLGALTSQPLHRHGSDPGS
structure (smiles),measurement,setting,value
COC(=O)N[C@H](C(=O)N1CCC[C@H]1c1ncc(-c2ccc(OS(=O)(=O)Oc3ccc(-c4cnc([C@@H]5CCCN5C(=O)[C@@H](NC(=O)OC)C(C)C)[nH]4)cc3)cc2)[nH]1)C(C)C,EC50,[1],4.26 nM
same,Activity,Huh7.5.1,> 30 µM
O=[N+]([O-])c1ccc2c(c1)Cc1ccccc1-2 [2-NITROFLUORENE],Activity,Salmonella typhimurium [2],183
COC(=O)N[C@H](C(=O)N1CCC[C@H]1C(=O)Nc1cccc(OS(=O)(=O)Oc2cccc(NC(=O)[C@@H]3CCCN3C(=O)[C@@H](NC(=O)OC)C(C)(C)C)c2)c1)C(C)(C)C,EC50,[3],0.943 nM
same,EC50,[1],0.0772 nM
same,Activity,Huh7.5.1,> 30 µM
Nc1ccc(OS(=O)(=O)Oc2ccc(N)cc2)cc1,Activity,Salmonella typhimurium [4],1
same,Activity,Salmonella typhimurium [5],8
same,Activity,Salmonella typhimurium [6],10
same,Activity,Salmonella typhimurium [7],1
COC(=O)N[C@@H](C(=O)N1CCC[C@H]1C(=O)Nc1ccc(OS(=O)(=O)Oc2ccc(NC(=O)[C@@H]3CCCN3C(=O)[C@H](NC(=O)OC)C(C)C)cc2)cc1)C(C)C,EC50,[1],575 nM
same,Activity,Huh7.5.1,> 30 µM
COC(=O)N[C@@H](C(=O)N1CCC[C@H]1C(=O)Nc1cccc(OS(=O)(=O)Oc2cccc(NC(=O)[C@@H]3CCCN3C(=O)[C@H](NC(=O)OC)c3ccccc3)c2C)c1C)c1ccccc1,EC50,[1],22.9 nM
same,Activity,Huh7.5.1,> 30 µM
COC(=O)N[C@@H](C(=O)N1CCC[C@H]1c1ncc(-c2cccc(OS(=O)(=O)Oc3cccc(-c4cnc([C@@H]5CCCN5C(=O)[C@H](NC(=O)OC)c5ccccc5)[nH]4)c3)c2)[nH]1)c1ccccc1,EC50,[3],10 nM
same,EC50,[1],0.36 nM
same,Activity,Huh7.5.1,> 30 µM
COC(=O)N[C@H](C(=O)N1CCC[C@H]1C(=O)Nc1ccc(S(=O)(=O)c2ccc(NC(=O)[C@@H]3CCCN3C(=O)[C@@H](NC(=O)OC)C(C)C)cc2)cc1)C(C)C,EC50,[1],> 100000 nM
same,Activity,Huh7.5.1,> 30 µM
CCN(CC)CCOC(=O)c1ccc(N)cc1 [PROCAINE],"remaining at 4 h, 100 µM",[8],0.003%
CCOC(=O)[C@H](CCc1ccccc1)N[C@@H](C)C(=O)N1CCC[C@H]1C(=O)O,"remaining at 4 h, 100 µM",[9],0.032%
COC(=O)N[C@H](C(=O)N1CCC[C@H]1c1ncc(-c2cccc(OS(=O)(=O)Oc3cccc(-c4cnc([C@@H]5CCCN5C(=O)[C@@H](NC(=O)OC)C(C)(C)C)[nH]4)c3)c2)[nH]1)C(C)(C)C,EC50,[1],37.1 nM
same,Activity,Huh7.5.1,> 30 µM
COC(=O)N[C@@H](C(=O)N1CCC[C@H]1C(=O)Nc1ccc(C)c(OS(=O)(=O)Oc2cc(NC(=O)[C@@H]3CCCN3C(=O)[C@H](NC(=O)OC)c3ccccc3)ccc2C)c1)c1ccccc1,EC50,[3],2.23 nM
same,EC50,[1],0.109 nM
same,Activity,Huh7.5.1,> 30 µM
COC(=O)N[C@@H](C(=O)N1CCC[C@H]1c1ncc(-c2ccc(OS(=O)(=O)Oc3ccc(-c4cnc([C@@H]5CCCN5C(=O)[C@H](NC(=O)OC)c5ccccc5)[nH]4)cc3)cc2)[nH]1)c1ccccc1,EC50,[3],0.147 nM
same,EC50,[1],0.27 nM
same,Activity,Huh7.5.1,> 30 µM
COC(=O)N[C@@H](C(=O)N1CCC[C@H]1C(=O)Nc1cccc(OS(=O)(=O)Oc2cccc(NC(=O)[C@@H]3CCCN3C(=O)[C@H](NC(=O)OC)c3ccccc3)c2)c1)c1ccccc1,Activity,Salmonella typhimurium [10],126
same,"remaining at 4 h, 100 µM",[8],86.3%
same,EC50,[3],0.0199 nM
same,"remaining at 4 h, 100 µM",[9],76.7%
same,half-life,[11],1.6 h
same,EC50,[1],0.0198 nM
same,t1/2,Rattus norvegicus,0.51 h
same,CI,[12],0.949
same,CI,[13],0.909
same,Cmax,[14],1960 ng/mL
same,CI,[15],0.977
same,inhibition at 10 µM,hERG (KCNH2),2.73%
same,Cmax,[16],14 ng/mL
same,bioavailability,[17],0.54%
same,Activity,Salmonella typhimurium [18],26
same,CI,[19],0.872
same,Activity,Salmonella typhimurium [20],130
same,Activity,Salmonella typhimurium [21],29
same,Activity,Huh7.5.1,> 30 µM
COC(=O)N[C@@H](C(=O)N1CCC[C@H]1c1ncc(-c2ccc(OS(=O)(=O)Oc3ccc(-c4cnc([C@@H]5CCCN5C(=O)[C@H](NC(=O)OC)C(C)C)[nH]4)cc3)cc2)[nH]1)C(C)C,EC50,[3],427 nM
same,EC50,[1],417 nM
same,Activity,Huh7.5.1,> 30 µM
COC(=O)N[C@@H](C(=O)N1CCC[C@H]1C(=O)Nc1ccc(S(=O)(=O)c2ccc(NC(=O)[C@@H]3CCCN3C(=O)[C@H](NC(=O)OC)C(C)C)cc2)cc1)C(C)C,EC50,[1],> 100000 nM
same,Activity,Huh7.5.1,> 30 µM
COC(=O)N[C@@H](C(=O)N1CCC[C@H]1C(=O)Nc1ccc(S(=O)(=O)c2ccc(NC(=O)[C@@H]3CCCN3C(=O)[C@H](NC(=O)OC)c3ccccc3)cc2)cc1)c1ccccc1,EC50,[1],36.1 nM
same,Activity,Huh7.5.1,> 30 µM
COC(=O)N[C@@H](C(=O)N1CCC[C@H]1C(=O)Nc1ccc(OS(=O)(=O)Oc2ccc(NC(=O)[C@@H]3CCCN3C(=O)[C@H](NC(=O)OC)c3ccccc3)cc2)cc1)c1ccccc1,EC50,[1],0.01 nM
same,Activity,Huh7.5.1,> 30 µM
COC(=O)N[C@H](C(=O)N1CCC[C@H]1c1ncc(-c2cccc(OS(=O)(=O)Oc3cccc(-c4cnc([C@@H]5CCCN5C(=O)[C@@H](NC(=O)OC)C(C)C)[nH]4)c3)c2)[nH]1)C(C)C,Activity,Salmonella typhimurium [10],125
same,"remaining at 4 h, 100 µM",[8],92.6%
same,EC50,[3],0.882 nM
same,"remaining at 4 h, 100 µM",[9],87.2%
same,half-life,[11],2.25 h
same,EC50,[1],0.0323 nM
same,t1/2,Rattus norvegicus,0.92 h
same,CI,[12],1.16
same,CI,[13],1.06
same,Cmax,[14],1680 ng/mL
same,CI,[15],1.25
same,inhibition at 10 µM,hERG (KCNH2),18.7%
same,Cmax,[16],17 ng/mL
same,bioavailability,[17],0.74%
same,Activity,Salmonella typhimurium [18],28
same,CI,[19],0.98
same,Activity,Salmonella typhimurium [20],110
same,Activity,Salmonella typhimurium [21],29
same,Activity,Huh7.5.1,> 30 µM
